Results reported in ChEMBL document CHEMBL1137654, “Activity of an antimicrobial peptide mimetic against planktonic and biofilm cultures of oral pathogens” (2007).
≈ marks a conversion by molar mass, not a printed value. Calls of active or inactive are those of the source. The rule behind the calls is not given here.

Legend:
Streptococcus mutans [1] = test: Antibacterial activity against Streptococcus mutans ATCC 33402 in presence of 50% human saliva; type: functional
Nucleic Acid [2] = test: Binding affinity to single stranded AT-rich oligonucleotide assessed as retardation of oligonucleotide movement by agarose gel electrophoresis; type: nucleic-acid assay
Nucleic Acid [3] = test: Binding affinity to double stranded DNA retardation of oligonucleotide movement by agarose gel electrophoresis; type: nucleic-acid assay
Streptococcus mutans [4] = test: Antibacterial activity against Streptococcus mutans ATCC 33402 in presence of 30 nM single stranded DNA; type: functional, organism-based
Staphylococcus aureus [5] = test: Antibacterial activity against Staphylococcus aureus ATCC 27660 after 18 to 24 hrs; type: functional
Summary of the method: (§1)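 Exponential-phase overnight culture in the organism's growth medium, adjusted to 4.5 × 10⁵ CFU/ml and added to serial compound dilutions in 96-well plates; 37°C for 18 to 24 h in a humidified container. MIC = lowest concentration preventing visible turbidity. Triplicate.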

Porphyromonas gingivalis [6] = test: Antibacterial activity against Porphyromonas gingivalis ATCC 53978 after 24 to 48 hrs; type: functional
Summary of the method: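 P. gingivalis MBC, anaerobic, from MIC plates run in cooked meat medium and TSB: the MIC well and one dilution above and below plated; lowest concentration with no visible agar growth after 24 to 48 h.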

Nucleic Acid [7] = test: Binding affinity to single stranded GC-rich oligonucleotide assessed as retardation of oligonucleotide movement by agarose gel electrophoresis; type: nucleic-acid assay
Pichia kudriavzevii = test: Antifungal activity against Candida krusei ATCC 6258 after 24 hrs by broth microdilution assay; type: functional; settings: ATCC 6258, 24 h
Summary of the method: (§2)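 CLSI M27-A2 broth microdilution. Colonies from 24-h YPD agar culture suspended in 0.85% saline, set to 0.5 McFarland (OD 530 nm). Final inoculum 0.5–2.5 × 10³ CFU/ml in RPMI 1640 + 0.165 M MOPS pH 7.0. DMSO stock diluted to final 0.016–16 μg/ml. 35°C, visual read at 24 h against the drug-free well. Duplicate.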

Streptococcus mutans [8] = test: Antibacterial activity against Streptococcus mutans isolate N32 after 18 to 24 hrs; type: functional; summary of the method: as §1
Streptococcus mutans [9] = test: Antibacterial activity against Streptococcus mutans ATCC 33402 after 24 to 48 hrs; type: functional
Summary of the method: (§3)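 MBC: wells at the MIC plus one dilution above and below plated on agar; after 24 to 48 h growth, MBC = lowest concentration giving no visible growth on the agar surface.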

Nakaseomyces glabratus = test: Antifungal activity against Candida glabrata ATCC 90030 after 24 hrs by broth microdilution assay; type: functional; settings: ATCC 90030, 24 h; summary of the method: as §2
Streptococcus mutans [10] = test: Antibacterial activity against Streptococcus mutans ATCC 33402 assessed as inhibition of biofilm formation at >1 ug/ml in presence of 1% sucrose by crystal violet staining; type: functional, organism-based
Streptococcus mutans [11] = test: Antibacterial activity against Streptococcus mutans ATCC 33402 assessed as log cell killing at 10 times MIC within 1 minute by time kill study; type: functional
Actinomyces viscosus [12] = test: Antibacterial activity against Actinomyces viscosus after 24 to 48 hrs; type: functional; summary of the method: as §3
Streptococcus mutans [13] = test: Antibacterial activity against Streptococcus mutans ATCC 33402 biofilms assessed as inhibition of adherent biomass growth at >2.5 ug/ml in presence of 1% sucrose by crystal violet staining; type: functional, organism-based
Summary of the method: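 1 × 10⁵ CFU seeded in 96-well plates in BHI + 1% sucrose to form a biofilm, then exposed to increasing concentrations. After PBS washes to remove planktonic cells, methanol fixation and crystal violet staining, absorbance read at 595 nm. Reported as change from day-2 cultures before compound addition. Triplicate; SD.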

Candida tropicalis = test: Antifungal activity against Candida tropicalis ATCC 750 after 24 hrs by broth microdilution assay; type: functional; settings: ATCC 750, 24 h; summary of the method: as §2
Streptococcus mutans [14] = test: Antibacterial activity against Streptococcus mutans ATCC 33402 assessed as log cell killing at MIC after 1 hr by time kill study; type: functional, organism-based
Staphylococcus aureus [15] = test: Antibacterial activity against Staphylococcus aureus ATCC 27660 after 24 to 48 hrs; type: functional; summary of the method: as §3
Streptococcus mutans [16] = test: Antibacterial activity against Streptococcus mutans ATCC 33402 in presence of 25% human saliva; type: functional
Streptococcus mutans [17] = test: Antibacterial activity against Streptococcus mutans ATCC 33402 biofilms assessed as bacterial dead cells at 50 ug/ml after 24 hrs by fluorescence confocal microscopy; type: functional, organism-based
Summary of the method: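 2-day sucrose biofilms treated 24 h with 0 or 50 μg/ml, washed three times with PBS, stained 15 min in the dark with LIVE/DEAD dye diluted 1:1,000, washed once. Imaged by confocal laser scanning microscopy at 488 and 543 nm, side and top views.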

Streptococcus mutans [18] = test: Antibacterial activity against Streptococcus mutans isolate N43 after 18 to 24 hrs; type: functional; summary of the method: as §1
Streptococcus mutans [19] = test: Antibacterial activity against Streptococcus mutans isolate N43 after 24 to 48 hrs; type: functional; summary of the method: as §3
Actinomyces viscosus [20] = test: Antibacterial activity against Actinomyces viscosus after 18 to 24 hrs; type: functional; summary of the method: as §1
Candida albicans [21] = test: Antifungal activity against Candida albicans ATCC 90028 after 24 hrs by broth microdilution assay; type: functional; settings: ATCC 90028, 24 h; summary of the method: as §2
Candida albicans [22] = test: Antifungal activity against Candida albicans M70 after 24 hrs by broth microdilution assay; type: functional; settings: M70, 24 h; summary of the method: as §2
Streptococcus mutans [23] = test: Antibacterial activity against Streptococcus mutans ATCC 33402 in presence of 10% human saliva; type: functional
Candida albicans [24] = test: Antifungal activity against Candida albicans 44 after 24 hrs by broth microdilution assay; type: functional; settings: Candida albicans, 44, 24 h; summary of the method: as §2
[25] = tested on: Aggregatibacter actinomycetemcomitans; test: Antibacterial activity against Actinobacillus actinomycetemcommitans CU1000 after 24 to 48 hrs; type: functional; summary of the method: as §3
Streptococcus mutans [26] = test: Antibacterial activity against Streptococcus mutans ATCC 33402 biofilms assessed as log reduction of viable bacteria at 50 ug/ml; type: functional
Summary of the method: (§4)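 1 × 10⁵ CFU grown 2 days in BHI + 1% sucrose, then compound added for 24 h. Biofilms washed with PBS, disrupted by sonication (30 s) in 2 ml PBS, serially diluted and plated on mitis agar for viable counts.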

Porphyromonas gingivalis [27] = test: Antibacterial activity against Porphyromonas gingivalis ATCC 53978 after 18 to 24 hrs; type: functional
Summary of the method: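 P. gingivalis maintained in cooked meat medium with glucose, hemin and vitamin K at 37°C, anaerobic. MIC run in both cooked meat medium and TSB: 4.5 × 10⁵ CFU/ml with serial dilutions, 18 to 24 h, lowest concentration without visible turbidity. Triplicate.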

Candida dubliniensis = test: Antifungal activity against Candida dubliniensis NCPF3949 after 24 hrs by broth microdilution assay; type: functional; settings: NCPF3949, 24 h; summary of the method: as §2
[28] = tested on: Aggregatibacter actinomycetemcomitans; test: Antibacterial activity against Actinobacillus actinomycetemcommitans CU1000 after 18 to 24 hrs; type: functional; summary of the method: as §1
Candida parapsilosis = test: Antifungal activity against Candida parapsilosis ATCC 22019 after 24 hrs by broth microdilution assay; type: functional; settings: Lodderomyces parapsilosis, ATCC 22019, 24 h; summary of the method: as §2
Streptococcus mutans [29] = test: Antibacterial activity against Streptococcus mutans ATCC 33402 after 18 to 24 hrs; type: functional; summary of the method: as §1
Streptococcus mutans [30] = test: Antibacterial activity against Streptococcus mutans isolate N32 after 24 to 48 hrs; type: functional; summary of the method: as §3
RAW264.7 [31] = test: Inhibition of Pseudomonas aeruginosa LPS-induced TNFalpha production in mouse RAW264.7 cells at 9.5 nM after 6 hrs by ELISA; type: functional, cell-based
Summary of the method: (§5)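 RAW 264.7 macrophages plated overnight at 1 × 10⁶ cells/well, then stimulated with 100 ng/ml LPS together with test agent for 6 h at 37°C. TNF-α in the medium measured by mouse TNF-α ELISA. Triplicate; SE; t test.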

RAW264.7 [32] = test: Inhibition of Pseudomonas aeruginosa LPS-induced TNFalpha production in mouse RAW264.7 cells at 7 nM after 6 hrs by ELISA; type: functional, cell-based; summary of the method: as §5
Streptococcus mutans [33] = test: Antibacterial activity against Streptococcus mutans ATCC 33402 biofilms assessed as log reduction of viable bacteria at 500 ug/ml; type: functional, organism-based; summary of the method: as §4

## NCCc1cc(Br)cc(C#Cc2cccc(C#Cc3cc(Br)cc(CCN)c3)c2)c1
Streptococcus mutans [1]
  MIC: 0.5 µg/mL
Nucleic Acid [2]
  Activity: Active
Nucleic Acid [3]
  Activity: Active
Streptococcus mutans [4]
  Activity: Active
Staphylococcus aureus [5]
  MIC: 0.25 µg/mL (≈ 0.479 µM)
Porphyromonas gingivalis [6]
  MBC: 2.5 µg/mL (≈ 4.79 µM)
Nucleic Acid [7]
  Activity: Active
Pichia kudriavzevii
  MFC: 2 µg/mL (≈ 3.83 µM)
  MIC: 1 µg/mL (≈ 1.91 µM)
Streptococcus mutans [8]
  MIC: 0.5 µg/mL (≈ 0.957 µM)
Streptococcus mutans [9]
  MBC: 1.25 µg/mL (≈ 2.39 µM)
Nakaseomyces glabratus
  MFC: 2 µg/mL (≈ 3.83 µM)
  MIC: 1 µg/mL (≈ 1.91 µM)
Streptococcus mutans [10]
  Activity: Active
Streptococcus mutans [11]
  Activity: >2
Actinomyces viscosus [12]
  MBC: 1.5 µg/mL (≈ 2.87 µM)
Streptococcus mutans [13]
  Activity: Active
Candida tropicalis
  MFC: 2 µg/mL (≈ 3.83 µM)
  MIC: 1 µg/mL (≈ 1.91 µM)
Streptococcus mutans [14]
  Activity: Active
Staphylococcus aureus [15]
  MBC: 0.8 µg/mL (≈ 1.53 µM)
Streptococcus mutans [16]
  MIC: 1 µg/mL
Streptococcus mutans [17]
  Activity: Active
Streptococcus mutans [18]
  MIC: 0.5 µg/mL (≈ 0.957 µM)
Streptococcus mutans [19]
  MBC: 1.25 µg/mL (≈ 2.39 µM)
Actinomyces viscosus [20]
  MIC: 0.8 µg/mL (≈ 1.53 µM)
Candida albicans [21]
  MFC: 2 µg/mL (≈ 3.83 µM)
  MIC: 1 µg/mL (≈ 1.91 µM)
Candida albicans [22]
  MFC: 1 µg/mL (≈ 1.91 µM)
  MIC: 0.5 µg/mL (≈ 0.957 µM)
Streptococcus mutans [23]
  MIC: 1 µg/mL
Candida albicans [24]
  MFC: 1 µg/mL (≈ 1.91 µM)
  MIC: 0.5 µg/mL (≈ 0.957 µM)
[25]
  MBC: 1.5 µg/mL (≈ 2.87 µM)
Streptococcus mutans [26]
  Activity: 3
Porphyromonas gingivalis [27]
  MIC: 2.5 µg/mL (≈ 4.79 µM)
Candida dubliniensis
  MFC: 2 µg/mL (≈ 3.83 µM)
  MIC: 1 µg/mL (≈ 1.91 µM)
[28]
  MIC: 0.4 µg/mL (≈ 0.766 µM)
Candida parapsilosis
  MFC: 2 µg/mL (≈ 3.83 µM)
  MIC: 1 µg/mL (≈ 1.91 µM)
Streptococcus mutans [29]
  MIC: 0.5 µg/mL (≈ 0.957 µM)
Streptococcus mutans [30]
  MBC: 1.25 µg/mL (≈ 2.39 µM)
RAW264.7 [31]
  Activity: Active

## POLYMYXIN B
RAW264.7 [32]
  Activity: Active

## CN(C)[C@@H]1C(O)=C(C(N)=O)C(=O)[C@@]2(O)C(O)=C3C(=O)c4c(O)cccc4[C@@](C)(O)[C@H]3C[C@@H]12
Streptococcus mutans [33]
  Activity: Active
